The record followed here is ChEMBL document CHEMBL4043125, “Design, synthesis, and pharmacological evaluation of a novel series of hormone sensitive lipase inhibitor” (Bioorg Med Chem, 2017).

Data set [1] addresses Cholinesterase (Homo sapiens) (UniProt P06276). Nature of the data set: Inhibition of BuChE (unknown origin) at 10 uM using S-butyrylthiocholin iodide as substrate preincubated for 10 mins followed by substrate addition measured after 15 mins by spectrophotometric analysis relative to control. The method, boiled down:
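Enzyme (100 U/mL) preincubated with inhibitor 10 min at room temperature, then mixed with 0.1 M potassium phosphate-HCl pH 8.0, S-butyrylthiocholin iodide (final 1000 μM) and DTNB; incubated 15 min at 37°C with shaking. Absorbance at 405 nm read at 0 and 15 min. Tested at 1, 10 and 100 μM.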

The target in data set [2] is Acetylcholinesterase (Homo sapiens) (UniProt P22303). Nature of the data set: Inhibition of AChE (unknown origin) at 10 uM using acetylthiocholine iodide as substrate preincubated for 10 mins followed by substrate addition measured after 15 mins by spectrophotometric analysis relative to control. The method, boiled down:
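Enzyme (100 U/mL) preincubated with inhibitor 10 min at room temperature, then mixed with 0.1 M potassium phosphate-HCl pH 8.0, acetylthiocholin iodide (final 500 μM) and DTNB; incubated 15 min at 37°C with shaking. Absorbance at 405 nm read at 0 and 15 min. Tested at 1, 10 and 100 μM.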

For data set [3], the target named is T1, Hormone-sensitive lipase (Rattus norvegicus, UniProt P15304).
T1 sequence (P15304 whole entry): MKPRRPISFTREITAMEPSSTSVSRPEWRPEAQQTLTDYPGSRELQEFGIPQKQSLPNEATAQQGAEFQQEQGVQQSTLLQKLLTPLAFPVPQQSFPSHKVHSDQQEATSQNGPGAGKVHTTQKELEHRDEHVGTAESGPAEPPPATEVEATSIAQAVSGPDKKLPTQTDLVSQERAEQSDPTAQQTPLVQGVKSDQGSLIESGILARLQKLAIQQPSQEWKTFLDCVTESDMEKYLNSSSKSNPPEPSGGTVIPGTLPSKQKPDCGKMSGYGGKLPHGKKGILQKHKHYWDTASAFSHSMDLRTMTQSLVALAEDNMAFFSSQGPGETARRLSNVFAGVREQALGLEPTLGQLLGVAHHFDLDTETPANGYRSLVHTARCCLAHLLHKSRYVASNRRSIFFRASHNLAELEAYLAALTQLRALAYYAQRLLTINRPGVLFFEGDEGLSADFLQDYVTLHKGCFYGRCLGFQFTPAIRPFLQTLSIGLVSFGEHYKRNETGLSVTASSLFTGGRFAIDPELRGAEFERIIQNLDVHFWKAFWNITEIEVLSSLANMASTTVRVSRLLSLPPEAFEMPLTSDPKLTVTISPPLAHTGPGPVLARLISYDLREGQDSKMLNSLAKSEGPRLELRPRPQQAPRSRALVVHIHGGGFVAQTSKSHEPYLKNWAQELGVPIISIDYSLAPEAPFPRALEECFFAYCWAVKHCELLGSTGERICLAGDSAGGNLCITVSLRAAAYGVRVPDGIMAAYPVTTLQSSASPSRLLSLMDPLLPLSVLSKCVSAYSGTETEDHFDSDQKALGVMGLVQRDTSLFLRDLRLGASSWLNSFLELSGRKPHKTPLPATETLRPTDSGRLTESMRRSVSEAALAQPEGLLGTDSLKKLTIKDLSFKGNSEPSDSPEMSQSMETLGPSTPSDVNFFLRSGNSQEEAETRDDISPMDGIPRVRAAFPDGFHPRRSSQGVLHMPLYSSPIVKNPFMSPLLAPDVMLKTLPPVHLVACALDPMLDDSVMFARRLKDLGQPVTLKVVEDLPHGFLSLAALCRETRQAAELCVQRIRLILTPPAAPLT
Nature of the data set: Inhibition of HSL in rat adipocytes assessed as reduction in lipolysis by measuring glycerol concentration incubated for 30 mins by spectrophotometric analysis. Format: cell-based. The method, boiled down:
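Rat subcutaneous white adipocytes, differentiated 7 days, washed in lipolysis buffer (pH 7.0, with glucose, HEPES, adenosine, 1% BSA). Compound dilutions in DMSO added, 30 min at 37°C, 5% CO2. Supernatant glycerol measured with a free glycerol kit at 540 nm. Triplicate; IC50 from nonlinear curve fitting.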

Data set [4] is described as follows: Cmax in rat at 3 mg/kg, po by LC-MS/MS analysis. It is filed as ADME, organism-based. Further details: dose 3 mg/kg, route oral. Conditions: in vivo.
A short description of data set [5]: 1-octanol/phosphate buffered saline distribution coefficient, log D of the compound at 200 uM at pH 7.4 after 30 mins by shake flask based HPLC/LC-MS analysis. Format: physicochemical. Summed up:
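Shake-flask LogD: PBS and 1-octanol pre-saturated by shaking and standing overnight. Compound at 200 μM in either phase, equal volume of the other added, shaken 30 min at room temperature, centrifuged 2100 g 5 min. Both phases quantified by HPLC and LC-MS. LogD7.4 = log(octanol peak area/PBS peak area).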

Data set [6] in a line: Aqueous solubility of the compound in Japanese pharmacopoeia first fluid at pH 1.2 after 4 hrs by HPLC/UV analysis. It is filed as physicochemical. The method, boiled down: (§1)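 Solubility: DMSO sample solution freeze-dried. Residue stirred at 1700 rpm for 4 h in JP first fluid (pH 1.2), JP second fluid (pH 6.8) or FaSSIF. Filtered, filtrate diluted in DMSO, quantified by HPLC-UV against a per-sample calibration curve.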

For data set [7], the system named is Rattus norvegicus. Put plainly: Antilipolytic activity in Wistar rat assessed as reduction in plasma glycerol AUC (0 to 7 hrs) at 1 mg/kg, po by spectrophotometric analysis relative to control. It is filed as functional. The arrangement: scale not given: the % may be the effect or the level left. Summed up: (§2)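 Male Wistar rats, 8 weeks, fasted overnight. Dosed orally in 0.5% (w/v) methylcellulose, with vehicle controls (n = 4) and treated groups (n = 3). Tail-vein EDTA blood taken pre-dose and at 0.5, 1, 3, 5, 7 h. Plasma glycerol read with a free glycerol kit. Reduction in glycerol AUC0–7h versus vehicle expressed relative to a reference inhibitor group; mean ± SEM.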

Data set [8] is described as follows: Aqueous solubility of the compound in FaSSIF after 4 hrs by HPLC/UV analysis. Format: physicochemical. Summed up:
as §1

The nature of data set [9]: AUC (0 to 7 hrs) in rat at 3 mg/kg, po by LC-MS/MS analysis. It is filed as ADME, organism-based. Further details: time < 7 hr, dose 3 mg/kg, route oral. Particulars: in vivo.
Data set [10] can be described thus: Effective permeability of the compound in prisma HT buffer at 10 mM at pH 7.4 after 4 hrs by PAMPA. Conditions: read-out: Peff. It is filed as physicochemical. Summed up: (§3)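 PAMPA: filter coated with GIT-0 lipid. 10 mM DMSO stock diluted into Prisma HT buffer to give 5 µM donor solution (0.05% DMSO) at pH 5.0 or 7.4. Acceptor sink buffer used. Incubated 4 h at 25°C. Both compartments quantified by LC-MS/MS to derive the permeability coefficient.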

Data set [11] in a line: Aqueous solubility of the compound in Japanese pharmacopoeia second fluid at pH 6.8 after 4 hrs by HPLC/UV analysis. It is filed as physicochemical. Summed up: as §1
Data set [12] in a line: Effective permeability of the compound in prisma HT buffer at 10 mM at pH 5 after 4 hrs by PAMPA. It is filed as physicochemical. Particulars: read-out: Peff. The method, boiled down: as §3
Background: In PAMPA a lipid-coated filter parts donor from acceptor wells.

The target in data set [13] is T2, Hormone-sensitive lipase (Homo sapiens, UniProt Q05469).
T2 sequence (Q05469 whole entry): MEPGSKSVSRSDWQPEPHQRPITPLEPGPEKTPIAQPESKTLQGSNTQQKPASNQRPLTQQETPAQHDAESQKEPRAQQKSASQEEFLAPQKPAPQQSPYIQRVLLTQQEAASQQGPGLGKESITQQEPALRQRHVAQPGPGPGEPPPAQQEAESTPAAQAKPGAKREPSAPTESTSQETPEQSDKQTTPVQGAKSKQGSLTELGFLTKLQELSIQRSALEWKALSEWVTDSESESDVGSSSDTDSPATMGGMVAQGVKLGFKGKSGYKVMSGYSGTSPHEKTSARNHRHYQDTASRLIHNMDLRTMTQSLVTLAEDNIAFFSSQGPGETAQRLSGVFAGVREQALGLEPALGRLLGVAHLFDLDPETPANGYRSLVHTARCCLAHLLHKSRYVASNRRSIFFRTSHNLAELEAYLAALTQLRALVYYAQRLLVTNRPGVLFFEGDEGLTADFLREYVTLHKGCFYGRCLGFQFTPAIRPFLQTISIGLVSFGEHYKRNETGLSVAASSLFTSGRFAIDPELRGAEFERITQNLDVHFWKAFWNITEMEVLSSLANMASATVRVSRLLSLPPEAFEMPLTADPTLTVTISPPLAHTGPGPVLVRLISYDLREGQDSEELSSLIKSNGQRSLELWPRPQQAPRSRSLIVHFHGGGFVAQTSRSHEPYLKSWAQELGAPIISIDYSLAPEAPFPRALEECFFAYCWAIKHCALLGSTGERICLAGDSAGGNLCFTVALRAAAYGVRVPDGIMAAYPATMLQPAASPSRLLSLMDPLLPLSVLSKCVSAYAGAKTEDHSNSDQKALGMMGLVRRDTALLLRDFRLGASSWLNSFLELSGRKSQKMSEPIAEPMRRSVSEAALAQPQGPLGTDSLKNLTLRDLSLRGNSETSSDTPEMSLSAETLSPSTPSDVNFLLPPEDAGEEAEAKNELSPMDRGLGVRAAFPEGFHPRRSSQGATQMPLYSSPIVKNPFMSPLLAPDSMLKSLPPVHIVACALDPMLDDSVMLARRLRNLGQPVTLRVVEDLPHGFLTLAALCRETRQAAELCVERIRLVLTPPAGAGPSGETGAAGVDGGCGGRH
Nature of the data set: Inhibition of recombinant human HSL expressed in baculovirus infected sf9 insect cells using PNPB as substrate after 5 mins by spectrophotometric analysis.

For data set [14], the system named is Rattus norvegicus. Nature of the data set: Antilipolytic activity in Wistar rat assessed as reduction in plasma glycerol AUC (0 to 7 hrs) at 10 mg/kg, po by spectrophotometric analysis. It is filed as functional, organism-based. The method, boiled down: as §2

Converted amounts (≈) assume the structure as drawn. The source made the active and inactive calls. No cut-off for these calls is given here.

What is called inhibition is the relative decrease from the control value, in per cent. A word on the IC50: it is the midpoint of a concentration-inhibition curve. As a reminder, the Cmax is the peak of the concentration-time curve. For orientation: logD means lipophilicity at a set pH, counting ionised and neutral species. As usually defined, the solubility is the concentration that dissolves in the medium under given conditions. By AUC(0-t) is commonly meant exposure summed from dosing to a finite time, without extrapolation to infinity.

Chain of Acetylcholinesterase (Homo sapiens) (P22303 whole entry): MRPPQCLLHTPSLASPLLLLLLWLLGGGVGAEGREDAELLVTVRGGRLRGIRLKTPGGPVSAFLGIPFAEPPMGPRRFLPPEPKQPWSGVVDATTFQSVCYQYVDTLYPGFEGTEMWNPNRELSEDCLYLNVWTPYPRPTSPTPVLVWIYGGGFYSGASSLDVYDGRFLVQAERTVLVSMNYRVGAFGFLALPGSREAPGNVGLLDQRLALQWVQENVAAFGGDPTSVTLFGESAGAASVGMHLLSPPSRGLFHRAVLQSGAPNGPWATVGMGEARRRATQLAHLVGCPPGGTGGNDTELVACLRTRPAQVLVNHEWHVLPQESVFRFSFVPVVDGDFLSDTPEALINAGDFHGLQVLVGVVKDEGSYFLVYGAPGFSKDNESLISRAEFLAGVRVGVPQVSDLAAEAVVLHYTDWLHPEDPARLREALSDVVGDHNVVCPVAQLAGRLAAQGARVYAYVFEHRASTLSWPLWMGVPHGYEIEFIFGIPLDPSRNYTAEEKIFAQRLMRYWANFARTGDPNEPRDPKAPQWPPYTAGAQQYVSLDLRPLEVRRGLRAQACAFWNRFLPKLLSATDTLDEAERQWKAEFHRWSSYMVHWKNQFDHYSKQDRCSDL
Chain of Cholinesterase (Homo sapiens) (P06276 whole entry): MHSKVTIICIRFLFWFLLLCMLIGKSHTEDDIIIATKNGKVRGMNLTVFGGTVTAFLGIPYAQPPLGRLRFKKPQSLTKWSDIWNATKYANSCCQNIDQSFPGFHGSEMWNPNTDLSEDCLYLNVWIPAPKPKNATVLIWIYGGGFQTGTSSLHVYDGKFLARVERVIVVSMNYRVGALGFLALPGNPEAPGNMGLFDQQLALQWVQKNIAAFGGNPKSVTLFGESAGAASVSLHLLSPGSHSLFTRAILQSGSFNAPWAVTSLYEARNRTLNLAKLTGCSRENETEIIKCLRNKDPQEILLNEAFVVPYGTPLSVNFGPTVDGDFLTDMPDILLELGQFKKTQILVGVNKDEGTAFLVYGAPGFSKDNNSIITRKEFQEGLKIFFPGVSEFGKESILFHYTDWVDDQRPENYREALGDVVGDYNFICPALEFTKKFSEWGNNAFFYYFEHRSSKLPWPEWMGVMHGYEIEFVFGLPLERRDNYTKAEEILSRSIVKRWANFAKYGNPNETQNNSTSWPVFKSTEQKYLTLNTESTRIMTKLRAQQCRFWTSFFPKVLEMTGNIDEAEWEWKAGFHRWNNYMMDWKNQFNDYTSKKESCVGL

In the case of `O=C(Cc1ccccc1B(O)O)N1CCC(Oc2ccc(C(F)(F)F)nc2)CC1`, the values for the inhibition in data set [1] and in data set [2] were 62% and 6%, respectively. On Hormone-sensitive lipase [3], the IC50 was 180 nM.
As for `OB(O)c1ccccc1CN1CCC(Oc2ccc(C(F)(F)F)cn2)CC1`, on Hormone-sensitive lipase [3], the IC50 turned out to be 1400 nM.
In turn, `O=C(Cc1ccc(F)cc1B(O)O)N1CCC(Oc2ccc(C(F)(F)F)cn2)CC1` gave a Cmax in data set [4] of 650 ng/mL. Also, the inhibition in [1] came to 2%; in data set [2], 7%. The compound further gave a logD at 0.5 h, 200 µM in [5] of 3.7. For the same compound, the solubility at 4 h in [6] came out at 190 µg/mL (≈ 446 µM); in data set [8] it was 99 µg/mL (≈ 232 µM); in data set [11] it was 84 µg/mL (≈ 197 µM). Also, the Activity with Rattus norvegicus [7] was determined as 22%. The AUC(0-t) at 7 h in data set [9] was 3180 ng·h/mL. Besides, the Papp at 4 h, 10000 µM in data set [10] and in data set [12] was over 50 ×10⁻⁶ cm/s each time.
As for `O=C(Cc1ccc(Cl)cc1B(O)O)N1CCC(Oc2ccc(C(F)(F)F)cn2)CC1`, the inhibition came to 5% in data set [1] and 8% in [2]. Also, the IC50 at Hormone-sensitive lipase [3] worked out at 24 nM.
With `O=C(C(O)c1ccccc1B(O)O)N1CCC(Oc2ccc(C(F)(F)F)cn2)CC1` (configuration not stated), the inhibition in data set [1] was 4%; in data set [2], -4%. The IC50 on Hormone-sensitive lipase [3] is 280 nM.
Consider `O=C(Nc1ccccc1B(O)O)c1ccc(Oc2ccc(C(F)(F)F)cn2)cc1`, for which, in data set [5], the pH-dependent lipophilicity (logD) at 0.5 h, 200 µM was found to be 3.2. Also, the half-maximal inhibitory concentration (IC50) at Hormone-sensitive lipase [3] turned out to be 470 nM.
With `O=C(Cc1ccccc1B(O)O)N1CCC(COc2ccc(C(F)(F)F)cn2)CC1`, the IC50 at Hormone-sensitive lipase [3] is 260 nM.
`CN(C)C(=O)c1ccc(OC2CCN(C(=O)Cc3ccccc3B(O)O)CC2)nc1`: the IC50 at Hormone-sensitive lipase [13] was over 5000 nM.
Take `O=C(CCc1ccccc1B(O)O)N1CCC(Oc2ccc(C(F)(F)F)cn2)CC1`: the IC50 on Hormone-sensitive lipase [3] was 1400 nM.
`O=C(Nc1ccc(Cl)cc1B(O)O)c1ccc(Oc2ccc(C(F)(F)F)cc2)nc1` registered a logD at 0.5 h, 200 µM in [5] of 4.3. Moreover, the solubility at 4 h in data set [6] amounted to 1.8 µg/mL (≈ 4.12 µM); in data set [8], 12 µg/mL (≈ 27.5 µM); in [11] it was 1.5 µg/mL (≈ 3.44 µM). Besides, the IC50 at Hormone-sensitive lipase [3] was determined as 110 nM.
`O=C(Nc1ccccc1B(O)O)c1ccc(Oc2ccc(C(F)(F)F)cn2)cn1`: the concentration for half-maximal inhibition (IC50) at Hormone-sensitive lipase [3] is 1100 nM.
`O=C(Cc1ccccc1B(O)O)N1CCC(Oc2ccc(C(F)(F)F)cn2)CC1`: the inhibition in data set [1] was 46%; in [2], 7%. On Hormone-sensitive lipase [3], the IC50 was 80 nM.
In the case of `O=C(Oc1ccc(Oc2ccc(C(F)(F)F)cn2)cc1)N1CCC(O)CC1`, the outcome with Rattus norvegicus [14] was Active.
Turning to `O=C(Cc1ccccc1B(O)O)N1CCC(Oc2ccc(C(F)(F)F)cc2)CC1`, the figures for the inhibition in data set [1] and in data set [2] were 72% and 9%, respectively. Also, the IC50 at Hormone-sensitive lipase [3] stood at 130 nM.
Consider `COc1ccc(CC(=O)N2CCC(Oc3ccc(C(F)(F)F)cn3)CC2)c(B(O)O)c1`, for which the inhibition in data set [1] is -4%; in [2] it was 9%. Further, the IC50 at Hormone-sensitive lipase [3] came to 45 nM.
